Source: ChEMBL document CHEMBL3616369, “N-O-Isopropyl Sulfonamido-Based Hydroxamates as Matrix Metalloproteinase Inhibitors: Hit Selection and in Vivo Antiangiogenic Activity” (J Med Chem, 2015)
Active and inactive are the calls of the source. No cut-off for these calls is given here.

Columns and labels:
Interstitial collagenase = biological target: T1, Interstitial collagenase (Homo sapiens, UniProt P03956); assay: Inhibition of recombinant human activated-MMP1 using Mca-Lys-Pro-Leu-Gly-Leu-Dap(Dnp)-Ala-Arg-NH2 as fluorogenic substrate incubated for 4 hrs followed by substrate addition measured every 10 secs for 20 mins by fluorometric assay
T1 sequence (P03956 whole entry): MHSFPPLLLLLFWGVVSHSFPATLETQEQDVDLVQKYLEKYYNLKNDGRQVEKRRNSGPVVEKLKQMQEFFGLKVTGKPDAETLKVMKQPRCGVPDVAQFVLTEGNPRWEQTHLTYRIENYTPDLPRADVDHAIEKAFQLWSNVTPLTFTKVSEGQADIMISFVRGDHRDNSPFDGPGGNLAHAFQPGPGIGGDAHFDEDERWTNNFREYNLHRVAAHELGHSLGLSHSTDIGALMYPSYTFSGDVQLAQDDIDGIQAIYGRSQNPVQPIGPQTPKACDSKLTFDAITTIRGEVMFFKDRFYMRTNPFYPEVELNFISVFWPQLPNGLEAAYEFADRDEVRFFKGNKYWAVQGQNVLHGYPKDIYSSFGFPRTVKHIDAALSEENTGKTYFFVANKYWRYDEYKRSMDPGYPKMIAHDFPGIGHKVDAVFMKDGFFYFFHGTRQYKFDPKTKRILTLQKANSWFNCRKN
Method in brief: (§1)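 Recombinant human MMPs. Pro-forms activated with APMA: MMP-2 2 mM 1 h, MMP-9 1 mM 1 h, MMP-1 2 mM 2 h, MMP-13 1 mM 35 min, all 37 °C. MMP-3 activated with trypsin 4.4 µg/mL 30 min, then soybean trypsin inhibitor. Final enzyme 0.5 (MMP-2), 1.3 (MMP-9), 1.0 (MMP-14cd), 2.0 (MMP-1), 0.66 (MMP-13), 5 nM (MMP-3). Preincubated with inhibitor 4 h at 25 °C in Tris 50 mM pH 7.5, NaCl 150 mM, CaCl2 10 mM, Brij 35 0.05%, DMSO 1%. Substrate 2 µM final; fluorescence (ex 325/em 395 nm) every 10 s for 20 min. IC50 from vi/vo = 1/(1+[I]/IC50).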

Stromelysin-1 = Stromelysin-1 (Homo sapiens, UniProt P08254); assay: Inhibition of recombinant human activated-MMP3 using Mca-Lys-Pro-Leu-Gly-Leu-Dap(Dnp)-Ala-Arg-NH2 as fluorogenic substrate incubated for 4 hrs followed by substrate addition measured every 10 secs for 20 mins by fluorometric assay; method in brief: as §1
[1] = biological target: T2, Matrix metalloproteinase-9 (Homo sapiens, UniProt P14780); assay: Inhibition of recombinant human activated-MMP9 using Mca-Lys-Pro-Leu-Gly-Leu-Dap(Dnp)-Ala-Arg-NH2 as fluorogenic substrate incubated for 4 hrs followed by substrate addition measured every 10 secs for 20 mins by fluorometric assay; method in brief: as §1
[2] = biological target: T3, 72 kDa type IV collagenase (Homo sapiens, UniProt P08253); assay: Inhibition of recombinant human activated-MMP2 using Mca-Lys-Pro-Leu-Gly-Leu-Dap(Dnp)-Ala-Arg-NH2 as fluorogenic substrate incubated for 4 hrs followed by substrate addition measured every 10 secs for 20 mins by fluorometric assay; method in brief: as §1
Target sequence in this assay (P08253 whole entry): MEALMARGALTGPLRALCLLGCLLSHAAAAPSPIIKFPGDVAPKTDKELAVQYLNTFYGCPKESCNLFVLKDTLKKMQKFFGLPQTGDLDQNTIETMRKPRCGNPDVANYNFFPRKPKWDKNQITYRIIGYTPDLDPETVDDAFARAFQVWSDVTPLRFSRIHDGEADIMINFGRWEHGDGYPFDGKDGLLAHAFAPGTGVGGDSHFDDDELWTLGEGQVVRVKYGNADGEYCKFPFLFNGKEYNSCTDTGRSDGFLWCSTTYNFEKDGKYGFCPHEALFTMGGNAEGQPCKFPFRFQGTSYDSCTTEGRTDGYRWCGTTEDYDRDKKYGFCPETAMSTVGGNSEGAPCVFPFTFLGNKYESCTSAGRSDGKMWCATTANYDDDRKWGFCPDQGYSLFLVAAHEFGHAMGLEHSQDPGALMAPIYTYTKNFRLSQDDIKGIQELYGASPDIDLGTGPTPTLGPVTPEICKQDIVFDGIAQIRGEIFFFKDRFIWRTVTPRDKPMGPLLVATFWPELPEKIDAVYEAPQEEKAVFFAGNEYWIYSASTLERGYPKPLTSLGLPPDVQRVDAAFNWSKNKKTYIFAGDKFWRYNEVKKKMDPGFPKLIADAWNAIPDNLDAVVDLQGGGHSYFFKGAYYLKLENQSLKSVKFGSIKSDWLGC

HUVEC [3] = assay: Inhibition of cell migration in human HUVEC at 0.001 to 10 uM after 6 hrs using modified Boyden chambers; assay type: functional, cell-based
Method in brief: (§2)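 Modified Boyden chamber. HUVEC (5x10^4), PBS-washed, in serum-free medium with or without inhibitor in upper compartment; 10% FBS or serum-free medium below. 8 µm polycarbonate filters coated with collagen 50 µg/mL (migration, 6 h) or matrigel 1 mg/mL (invasion, overnight). Cells on lower surface ethanol-fixed, stained, counted blind in eight fields. Three experiments in duplicate; one-way ANOVA.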

HUVEC [4] = assay: Inhibition of FBS-induced cell invasion in human HUVEC after overnight incubation using modified Boyden chambers; assay type: functional, cell-based; method in brief: as §2
[5] = biological target: T3, 72 kDa type IV collagenase; assay: Inhibition of MMP2 gelatinase activity in human HUVEC at 0.1 uM by gel zymography
Method in brief: (§3)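 Gelatin zymography on 10% polyacrylamide gels with 0.1% gelatin and SDS, samples unheated. Gels renatured 30 min at room temperature. Either untreated-HUVEC conditioned medium run and gel lane slices developed overnight at 37 °C in developing buffer containing inhibitor, or medium from inhibitor-treated HUVEC developed overnight without inhibitor. Coomassie stained; bands quantified by densitometry.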
Target sequence in this assay (P08253 110-660 limits assumed): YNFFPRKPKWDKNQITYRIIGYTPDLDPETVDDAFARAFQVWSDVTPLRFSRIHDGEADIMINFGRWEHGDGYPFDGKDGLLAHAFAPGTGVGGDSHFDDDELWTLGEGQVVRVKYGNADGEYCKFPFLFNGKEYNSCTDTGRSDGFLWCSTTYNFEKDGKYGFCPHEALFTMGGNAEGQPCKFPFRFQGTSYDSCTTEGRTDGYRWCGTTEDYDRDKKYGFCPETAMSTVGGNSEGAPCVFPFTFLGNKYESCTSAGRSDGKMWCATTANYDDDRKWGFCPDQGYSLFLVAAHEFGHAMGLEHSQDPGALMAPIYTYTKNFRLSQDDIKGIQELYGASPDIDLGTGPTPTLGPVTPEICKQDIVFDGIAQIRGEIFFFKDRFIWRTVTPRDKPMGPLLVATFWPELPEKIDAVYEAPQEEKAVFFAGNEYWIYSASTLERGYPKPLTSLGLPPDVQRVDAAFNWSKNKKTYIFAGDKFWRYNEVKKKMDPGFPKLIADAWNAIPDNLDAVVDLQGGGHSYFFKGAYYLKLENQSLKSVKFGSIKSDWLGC

HUVEC [6] = assay: Inhibition of FBS-induced network efficiency of human HUVEC assessed as reduction of number of meshes at 0.001 to 10 uM after 6 hrs by matrigel assay; assay type: functional, cell-based
Method in brief: (§4)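 Matrigel (10 mg/mL) polymerized 1 h at 37 °C. HUVEC (50x10^4/well) in complete medium with 10% FBS, with or without inhibitor at various concentrations, layered on top. After 6 h, capillary-like organization imaged by inverted microscope; mesh number counted as tubulogenic efficiency.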

[7] = biological target: T2, Matrix metalloproteinase-9; assay: Inhibition of MMP9 gelatinase activity in human HUVEC by gel zymography; method in brief: as §3
[8] = biological target: Matrix metalloproteinase-14 (Homo sapiens, UniProt P50281); assay: Inhibition of recombinant human catalytic domain MMP14 using Mca-Lys-Pro-Leu-Gly-Leu-Dap(Dnp)-Ala-Arg-NH2 as fluorogenic substrate incubated for 4 hrs followed by substrate addition measured every 10 secs for 20 mins by fluorometric assay; method in brief: as §1
[9] = biological target: T2, Matrix metalloproteinase-9; conditions: HUVEC, 0.1 uM
[10] = biological target: T3, 72 kDa type IV collagenase; assay: Inhibition of MMP2 gelatinase activity in human HUVEC by gel zymography; method in brief: as §3
Target sequence in this assay (P08253 110-660 limits assumed): as above

HUVEC [11] = assay: Inhibition of FBS-induced capillary-like network organization in human HUVEC at 0.001 to 10 uM after 6 hrs by matrigel assay; assay type: functional, cell-based; method in brief: as §4
U-87 MG = assay: Antiinvasive activity in human U87MG cells after 24 hrs by Transwell matrigel assay; assay type: functional, U-87MG ATCC

T2 sequence (P14780 whole entry): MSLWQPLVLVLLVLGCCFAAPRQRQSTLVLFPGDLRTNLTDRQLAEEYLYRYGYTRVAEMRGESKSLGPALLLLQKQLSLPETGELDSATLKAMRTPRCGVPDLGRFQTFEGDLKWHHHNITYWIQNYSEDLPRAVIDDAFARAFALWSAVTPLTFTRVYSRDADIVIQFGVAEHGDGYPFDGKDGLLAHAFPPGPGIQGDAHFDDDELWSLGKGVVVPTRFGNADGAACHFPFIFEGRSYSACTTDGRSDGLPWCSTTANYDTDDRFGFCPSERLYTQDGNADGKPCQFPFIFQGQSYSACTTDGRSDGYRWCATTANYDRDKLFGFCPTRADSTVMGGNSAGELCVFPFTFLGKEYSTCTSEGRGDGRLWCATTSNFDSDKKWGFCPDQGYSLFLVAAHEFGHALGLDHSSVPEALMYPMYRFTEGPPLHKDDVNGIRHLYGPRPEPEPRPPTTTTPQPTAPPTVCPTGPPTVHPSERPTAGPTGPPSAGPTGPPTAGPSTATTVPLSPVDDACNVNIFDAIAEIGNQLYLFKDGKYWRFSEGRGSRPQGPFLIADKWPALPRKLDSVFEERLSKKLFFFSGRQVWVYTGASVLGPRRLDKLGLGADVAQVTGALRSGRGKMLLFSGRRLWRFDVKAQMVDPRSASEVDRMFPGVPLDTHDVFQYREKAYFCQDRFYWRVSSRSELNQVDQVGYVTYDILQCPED
Sequence of Stromelysin-1 (P08254 whole entry): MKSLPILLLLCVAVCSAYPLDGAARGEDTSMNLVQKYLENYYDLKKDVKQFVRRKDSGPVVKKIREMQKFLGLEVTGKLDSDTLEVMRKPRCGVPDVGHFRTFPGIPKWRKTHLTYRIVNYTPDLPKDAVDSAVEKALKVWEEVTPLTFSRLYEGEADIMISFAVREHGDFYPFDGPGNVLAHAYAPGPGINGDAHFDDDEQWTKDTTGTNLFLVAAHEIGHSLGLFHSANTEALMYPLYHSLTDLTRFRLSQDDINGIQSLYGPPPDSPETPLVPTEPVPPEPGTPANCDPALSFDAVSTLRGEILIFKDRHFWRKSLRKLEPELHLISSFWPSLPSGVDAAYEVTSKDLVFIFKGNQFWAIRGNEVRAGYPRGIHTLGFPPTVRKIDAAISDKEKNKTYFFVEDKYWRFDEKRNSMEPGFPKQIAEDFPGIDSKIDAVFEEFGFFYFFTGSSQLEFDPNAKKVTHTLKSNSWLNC

Row | IC50 (Interstitial collagenase) [µM] | IC50 (Stromelysin-1) [µM] | IC50 [1] [µM] | IC50 [2] [µM] | Structure (SMILES) | other results
1 | 0.28 | 0.047 | 0.0065 |  | CC(=O)NCC[C@H](C(=O)NO)N(OC(C)C)S(=O)(=O)c1ccc(-c2ccccc2)cc1 | 
2 | 0.32 | 0.071 | 0.0086 | 0.001 | CC(C)ON([C@H](CCNS(C)(=O)=O)C(=O)NO)S(=O)(=O)c1ccc(-c2ccccc2)cc1 | 
3 | 1.3 | 0.12 | 0.0064 | 0.0014 | CC(C)ON([C@H](CCNC(=O)Cc1ccccc1)C(=O)NO)S(=O)(=O)c1ccc(-c2ccccc2)cc1 | 
4 | 0.66 | 0.02 | 0.002 |  | COc1ccc(-c2ccc(S(=O)(=O)N(OC(C)C)[C@H](CCNC(C)=O)C(=O)NO)cc2)cc1 | inhibition (HUVEC [3]): Active; inhibition (HUVEC [4]): Dose-dependent effect; inhibition [5]: Active; inhibition (HUVEC [6]): Active; inhibition [7]: Dose-dependent effect; IC50 [8]: 0.023 µM; inhibition [9]: Active; inhibition [10]: Dose-dependent effect; inhibition (HUVEC [11]): Active
5 |  |  |  |  | CC(C)ON([C@@H](C(=O)NO)C(C)C)S(=O)(=O)c1ccc(-c2ccccc2)cc1 | Activity (U-87 MG): 48%
